# Laboratory results from ChEMBL document CHEMBL4665810, “Aryloxy Diester Phosphonamidate Prodrugs of Phosphoantigens (ProPAgens) as Potent Activators of Vγ9/Vδ2 T-Cell Immune Responses” (J Med Chem, 2020).
# Active and inactive are the calls of the source. The calls are words filed in the database; no cut-off is given here.
# Tests used:
# [1] = target: T1, Butyrophilin subfamily 3 member A1 (Homo sapiens, UniProt O00481); test: (§1) Binding affinity to BTN3A1 in human PBMC-derived Vgamma9/Vdelta2 T cells assessed as induction of Vgamma9/Vdelta2 T cell mediated T-24 cell lysis co-expressing GFP at 10 pM preincubated 4 hrs followed by compound washout and subsequent Vgamma9Vdelta2 T cell addition at 8:1 effector/target ratio and measured after 18 hrs by fluorescence based assay; type: tissue-based
# In short: (§2)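 T24 bladder carcinoma cells made GFP+ by retroviral transduction. Targets pulsed 4 h with 10 pM compound, washed three times in RPMI, then cocultured 18 h at 37 °C with Vγ9Vδ2 T-cells expanded 14 days from donor PBMCs (5 μM zoledronate, 100 U/mL IL2 every 2–3 days). % killing = eFluor780+ GFP+ of all GFP+ T24 cells, by flow cytometry. Basal untreated-target killing subtracted; mean ± SE, n = 3.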
# Target sequence in this assay (O00481 30-513 limits assumed): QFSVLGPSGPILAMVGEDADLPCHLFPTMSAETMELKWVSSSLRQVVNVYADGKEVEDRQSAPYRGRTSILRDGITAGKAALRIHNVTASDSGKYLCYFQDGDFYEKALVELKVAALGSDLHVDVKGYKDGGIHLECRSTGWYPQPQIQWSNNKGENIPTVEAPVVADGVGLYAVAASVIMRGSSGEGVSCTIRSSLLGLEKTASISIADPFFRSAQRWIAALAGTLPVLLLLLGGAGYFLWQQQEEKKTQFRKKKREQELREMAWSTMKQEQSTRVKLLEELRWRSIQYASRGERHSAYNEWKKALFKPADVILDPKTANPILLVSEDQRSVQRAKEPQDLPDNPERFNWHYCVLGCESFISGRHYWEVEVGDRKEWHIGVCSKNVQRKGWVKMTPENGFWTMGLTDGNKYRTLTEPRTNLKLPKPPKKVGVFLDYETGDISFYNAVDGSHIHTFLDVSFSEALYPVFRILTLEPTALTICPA
# [2] = target: T1, Butyrophilin subfamily 3 member A1; test: as §1, with “1:1” for “8:1”; type: tissue-based; in short: as §2
# Target sequence in this assay (O00481 30-513 limits assumed): as above
# T-24 = test: Cytotoxicity against human T-24 cells co-expressing GFP assessed as reduction in cell viability at 10 pM after 4 hrs by eFluor 780 fixable viability dye based fluorescence assay; settings: t-24, 4 h
# In short: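 GFP+ T24 cells pulsed 4 h with 10 pM compound, washed, and held 18 h at 37 °C without effector cells (0:1 ratio). Dead targets measured by flow cytometry as eFluor780+ GFP+ fraction of total GFP+ T24 cells; mean ± SE, n = 3.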
# [3] = target: T1, Butyrophilin subfamily 3 member A1; test: Binding affinity to BTN3A1 in human PBMC-derived Vgamma9/Vdelta2 T cells assessed as increase in CD69/CD25 level incubated for overnight by flow cytometric analysis; type: tissue-based, Vgamma9Vdelta2 T cell
# In short: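 Healthy-donor PBMCs, 5 × 10^5 cells per well, stimulated with compounds over 10 pM to 100 μM, or 1 aM to 100 μM in a separate run. Incubated overnight at 37 °C/5% CO2. Vγ9+Vδ2+ cells gated within live CD3+ cells by flow cytometry and scored as % CD69+CD25+.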
# Target sequence in this assay (O00481 whole entry): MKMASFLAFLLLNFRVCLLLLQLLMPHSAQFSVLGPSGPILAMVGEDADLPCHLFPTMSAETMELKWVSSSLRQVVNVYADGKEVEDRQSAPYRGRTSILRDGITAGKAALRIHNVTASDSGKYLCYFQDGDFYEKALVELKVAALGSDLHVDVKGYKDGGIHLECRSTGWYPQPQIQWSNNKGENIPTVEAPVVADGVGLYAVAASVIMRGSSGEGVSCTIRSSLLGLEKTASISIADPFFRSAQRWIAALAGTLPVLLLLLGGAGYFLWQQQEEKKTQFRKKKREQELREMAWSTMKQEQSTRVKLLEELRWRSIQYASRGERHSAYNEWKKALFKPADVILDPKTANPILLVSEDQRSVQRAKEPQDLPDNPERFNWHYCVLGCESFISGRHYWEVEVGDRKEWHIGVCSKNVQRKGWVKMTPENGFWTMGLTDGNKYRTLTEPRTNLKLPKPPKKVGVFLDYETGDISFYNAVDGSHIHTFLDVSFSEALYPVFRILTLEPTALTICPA
# [4] = Drug metabolism assessed as recombinant carboxypeptidase Y (unknown origin)-mediated hydrolysis of ester motif at 3 mg measured at 1 hr interval […] by 31PNMR analysis; type: ADME, Homo sapiens
# In short: (§3)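 Compound, 3.0 mg in acetone-d6, mixed with TRIZMA buffer pH 7.6. Control 31P NMR taken at 25 °C, then carboxypeptidase Y (0.1 mg in TRIZMA) added. Spectra recorded at 25 °C after 10 min and then every 1 h for 12 h.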
# [5] = Drug metabolism assessed as recombinant carboxypeptidase Y (unknown origin)-mediated metabolite C formation and measured up to 15 hrs by HPLC analysis; type: ADME; settings: human
# [6] = Drug metabolism assessed as recombinant carboxypeptidase Y (unknown origin)-mediated metabolite C formation and measured up to 15 hrs by LC-MS analysis; type: ADME; settings: human
# [7] = Drug metabolism assessed as recombinant carboxypeptidase Y (unknown origin)-metabolite C formation at 3 mg measured at 1 hr interval for […] by 31PNMR analysis; type: ADME, Homo sapiens; in short: as §3
# [8] = target: T1, Butyrophilin subfamily 3 member A1; test: Potency index, ratio of HMBPP EC50 to test compound EC50 for activation of BTN3A1 in human PBMC-derived Vgamma9/Vdelta2 T cells; type: tissue-based; settings: Vgamma9Vdelta2 T cell
# Target sequence in this assay (O00481 30-513 limits assumed): as the sequence (O00481 30-513 limits assumed) above
# [9] = Stability of compound in human serum at 5 mg and measured at 30 mins interval for up to 12 hrs by 31PNMR analysis; type: ADME, cell-free
# In short: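 Compound, 5.0 mg in DMSO/D2O, with control 31P NMR recorded at 37 °C. Freshly thawed human serum then added and 31P NMR spectra recorded at 37 °C every 30 min over 12 h.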
# CD8-positive T cell = test: Activation of human PBMC derived CD-8 positive cells assessed as increase in alphabeta T cells at 0.1 to 10000 nM by Alexa Flour A88a staining based flow cytometry; type: functional; settings: dose nM 0.1-10000
# [10] = target: T1, Butyrophilin subfamily 3 member A1; test: Binding affinity to BTN3A1 in human PBMC-derived Vgamma9/Vdelta2 T cells; type: tissue-based, Vgamma9Vdelta2 T cell
# Target sequence in this assay (O00481 whole entry): as the sequence (O00481 whole entry) above
# [11] = Half life in human serum at 5 mg and measured up to 12 hrs by 31PNMR analysis; type: ADME, cell-free
# In short: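 Prodrug (5.0 mg) dissolved in DMSO/D2O; control 31P NMR spectrum recorded at 37 °C, then freshly thawed human serum added. 31P NMR spectra acquired at 37 °C every 30 min over 12 h to follow the prodrug signals.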
SMILES,Activity [1],Activity [2],Activity (T-24),EC50 [3] [µM],other results
C/C(=C\CCP(=O)(N[C@@H](C)C(=O)OC(C)(C)C)Oc1ccccc1)CO (some centres undefined),Active,Active,Non-Toxic,0.0734,
C/C(=C\CC(F)(F)P(=O)(N[C@@H](C)C(=O)OC(C)(C)C)Oc1ccccc1)CO (some centres undefined),Active,Active,Non-Toxic,0.0258,
C/C(=C\CC(F)(F)P(=O)(N[C@@H](C)C(=O)OC(C)C)Oc1ccccc1)CO (some centres undefined),,,,0.000759,Drug metabolism [4]: Metabolite_Detected; Drug metabolism [5]: Metabolite_Detected; Drug metabolism [6]: Metabolite_Detected; Drug metabolism [7]: Metabolite_Detected
C/C(=C\CCP(=O)(N[C@@H](C)C(=O)OCc1ccccc1)Oc1ccccc1)CO (some centres undefined),Active,Active,Non-Toxic,,Ratio EC50 [8]: 15000; Stabilty [9]: Stable; Activity (CD8-positive T cell): inactive
COC(=O)[C@H](C)NP(=O)(Oc1ccccc1)C(F)(F)C/C=C(\C)CO (some centres undefined),,,,0.000728,Stabilty [9]: Stable
C/C(=C\CCP(=O)(N[C@@H](C)C(=O)OC(C)C)Oc1ccccc1)CO (some centres undefined),,,,0.000519,
O=P(O)(O)C(O)(Cc1cccnc1)P(=O)(O)O [RISEDRONIC ACID],,,,,EC50 [10]: 0.08 µM
C/C(=C\CC(F)(F)P(=O)(N[C@@H](C)C(=O)OCc1ccccc1)Oc1ccccc1)CO (some centres undefined),Active,Active,Non-Toxic,,Ratio EC50 [8]: 15000; Activity (CD8-positive T cell): inactive
COC(=O)[C@H](C)NP(=O)(CC/C=C(\C)CO)Oc1ccccc1 (some centres undefined),,,,0.000617,
O=P(O)(O)C(O)(Cn1ccnc1)P(=O)(O)O [ZOLEDRONIC ACID],,,,3.06,
C/C(=C\COP(=O)(O)OP(=O)(O)O)CO,Active,Active,Non-Toxic,,half-life [11]: > 12 h
